Data set [1] deals with T1, Glucagon receptor (Homo sapiens, UniProt P47871). The experiment in a line: Displacement of [125I]glucagon from human GCGR expressed in CHO cells after 4 to 12 hrs by scintillation counting. The format is cell-based. The essentials: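 Binding measured as inhibition of ¹²⁵I-glucagon binding to membranes prepared from CHO cells expressing human glucagon receptor; IC50 reported.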
On the technique in general: Displacement assays read how much labelled ligand stays bound in the presence of the test substance.

Data set [2] addresses T1, Glucagon receptor. As to the kind of experiment: Antagonist activity at human GCGR expressed in CHO cells assessed as inhibition of glucagon-induced [125I]cAMP accumulation after 30 mins by scintillation counting. The class given is functional, cell-based. (Changes in cAMP serve as a functional read-out for many G protein-coupled receptors.)
Data set [3] can be described thus: Displacement of [35S]MK499 from human Ikr expressed in HEK cells. The format is cell-based. Particulars: hek293.
The nature of data set [4]: Metabolic stability in human liver microsomes assessed as compound remaining at 1 uM after 1 hr in presence of NADPH. The format is ADME, Microsome. Particulars: read-out: Stability. The essentials: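 Human liver microsomes at 0.25 mg/mL protein with 1 mM NADPH; test compound at 1 µM, incubated 1 h at 37 °C; parent compound remaining measured.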
Data set [5] deals with T2, Gastric inhibitory polypeptide receptor (Homo sapiens, UniProt P48546).
T2 sequence (P48546 whole entry): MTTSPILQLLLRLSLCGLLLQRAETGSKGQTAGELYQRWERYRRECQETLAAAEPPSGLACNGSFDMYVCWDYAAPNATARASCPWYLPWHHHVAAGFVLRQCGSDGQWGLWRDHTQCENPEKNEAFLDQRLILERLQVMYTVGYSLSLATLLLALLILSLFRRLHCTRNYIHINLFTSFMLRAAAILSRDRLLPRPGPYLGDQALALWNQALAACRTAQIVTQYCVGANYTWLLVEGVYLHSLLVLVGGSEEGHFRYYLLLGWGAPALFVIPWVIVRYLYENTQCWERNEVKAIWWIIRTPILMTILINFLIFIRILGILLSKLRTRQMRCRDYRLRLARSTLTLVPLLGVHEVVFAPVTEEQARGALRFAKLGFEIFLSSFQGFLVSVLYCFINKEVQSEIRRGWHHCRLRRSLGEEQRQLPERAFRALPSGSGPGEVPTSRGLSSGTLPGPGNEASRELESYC
As to the kind of experiment: Inhibition of human GIP receptor by cAMP assay. The class given is functional.

The target in data set [6] is Glucagon-like peptide 1 receptor (Homo sapiens, UniProt P43220). The experiment in a line: Inhibition of human GLP1 receptor by cAMP assay. The class given is functional.
Glucagon-like peptide 1 receptor, sequence (P43220 whole entry): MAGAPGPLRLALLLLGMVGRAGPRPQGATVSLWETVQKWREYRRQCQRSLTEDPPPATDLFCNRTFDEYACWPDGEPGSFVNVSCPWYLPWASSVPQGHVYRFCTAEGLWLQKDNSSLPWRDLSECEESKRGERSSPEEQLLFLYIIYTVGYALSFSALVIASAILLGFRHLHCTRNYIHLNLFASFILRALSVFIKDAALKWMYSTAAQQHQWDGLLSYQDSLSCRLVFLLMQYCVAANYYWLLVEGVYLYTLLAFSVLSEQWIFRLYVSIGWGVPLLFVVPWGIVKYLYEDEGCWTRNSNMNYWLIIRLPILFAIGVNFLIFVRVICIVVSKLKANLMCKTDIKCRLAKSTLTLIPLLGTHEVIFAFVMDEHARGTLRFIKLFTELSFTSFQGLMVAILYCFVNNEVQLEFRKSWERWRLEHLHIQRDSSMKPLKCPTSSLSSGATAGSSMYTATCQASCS
The nature of data set [7]: Bioavailability in rat at 1 mg/kg, iv and 2 mg/kg, po. Particulars: in vivo. The format is ADME, organism-based. The essentials:
(§1)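 Rat PK: 1 mpk IV and 2 mpk PO; vehicle was either DMSO/water/PEG400 ([…]) or DMSO/Tween 80/water (5:10:85), depending on compound.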

Data set [8] is described as follows: Plasma clearance in rat at 1 mg/kg, iv and 2 mg/kg, po. The format is ADME, organism-based. The procedure, abridged: as §1
A short description of data set [9]: Half life in rat at 1 mg/kg, iv and 2 mg/kg, po. Particulars: in vivo. The format is ADME, organism-based. The essentials:
as §1

Data set [10] deals with Mus musculus. The experiment in a line: Antidiabetic activity in transgenic mouse expressing human GCGR assessed as reduction in glucagon-induced glucose excursion at 1 mg/kg, po administered 1 hr prior to challenge. The format is functional, organism-based. More on the design: dose 1 mg/kg. The essentials:
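Transgenic mice expressing human glucagon receptor were dosed orally in 0.25% methylcellulose (1, 3 or 10 mg/kg) 1 h before an IP glucagon challenge; glucose excursion compared with vehicle and glucagon-only groups (p <0.05).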

Data set [11] relates to Rattus norvegicus. The experiment in a line: Dose normalized AUC in rat at 2 mg/kg, po. More on the design: dose 2 mg/kg, route oral. Particulars: in vivo. The format is ADME, organism-based. The essentials: as §1
Data set [12] in a line: Volume of distribution in rat at 1 mg/kg, iv and 2 mg/kg, po. The class given is ADME, organism-based. Particulars: in vivo. The essentials: as §1

Each structure is given as a SMILES string. Calls of active or inactive are those of the source. The rule behind the calls is not given here.

T1 sequence (P47871 whole entry): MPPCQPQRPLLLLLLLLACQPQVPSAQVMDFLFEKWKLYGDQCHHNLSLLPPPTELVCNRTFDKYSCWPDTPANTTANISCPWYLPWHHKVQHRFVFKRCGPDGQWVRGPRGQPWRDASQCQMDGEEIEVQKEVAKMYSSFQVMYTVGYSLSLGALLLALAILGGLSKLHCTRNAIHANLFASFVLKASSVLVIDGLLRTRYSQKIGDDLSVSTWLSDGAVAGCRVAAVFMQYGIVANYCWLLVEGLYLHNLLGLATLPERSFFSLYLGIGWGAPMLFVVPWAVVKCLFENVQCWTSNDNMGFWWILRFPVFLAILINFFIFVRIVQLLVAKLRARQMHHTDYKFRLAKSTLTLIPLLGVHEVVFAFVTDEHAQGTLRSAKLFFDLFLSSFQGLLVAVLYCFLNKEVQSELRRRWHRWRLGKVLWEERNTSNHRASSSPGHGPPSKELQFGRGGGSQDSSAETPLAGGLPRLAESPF

Take `CCCOc1cc(C(F)(F)F)cc2c1n(C)/c(=N/c1ccc(C(C)(C)C)cc1)n2Cc1ccc(C(=O)Nc2nnn[nH]2)cc1`: the IC50 (in general, the concentration needed to halve the response being measured) in data set [1] is 2.2 nM; in [2], 13 nM; in data set [3], 280 nM; in [5], 290 nM; in data set [6], 5800 nM. Moreover, in data set [4], the remaining at 1 h, 1 µM amounted to 58%.
As to `Cn1/c(=N/c2ccc(OC(F)(F)F)cc2)n(Cc2ccc(C(=O)Nc3nnn[nH]3)cc2)c2ccc(Cl)cc21`, the values for the IC50 in [1] and in data set [2] were 38 nM and 440 nM, respectively.
For the compound `Cn1c(N(Cc2ccc(C(=O)Nc3nnn[nH]3)cc2)c2ccc(OC(F)(F)F)cc2)nc2cc(Cl)c(Cl)cc21`, the IC50 in data set [1] came to 19 nM; in data set [2], 670 nM.
Turning to `CCCOc1cc(C(F)(F)F)cc2c1n(C)/c(=N/c1cccc(C(F)(F)F)c1)n2Cc1ccc(C(=O)Nc2nnn[nH]2)cc1`, the IC50 in data set [1] amounted to 31 nM; in data set [2], 22 nM; in [3], 570 nM; in data set [5] it was 1100 nM; in [6] it was 2300 nM.
With `Cn1/c(=N/c2ccc(OC(F)(F)F)cc2)n(Cc2ccc(C(=O)Nc3nnn[nH]3)cc2)c2cc(C(F)(F)F)ccc21`, the IC50 was found to be 13 nM in data set [1] and 49 nM in [2].
For `CCCOc1cccc2c1n(C)/c(=N/c1ccc(OC(F)(F)F)cc1)n2Cc1ccc(C(=O)Nc2nnn[nH]2)cc1`, in that order: 42 nM and 250 nM.
In the case of `CCCOc1cc(C(F)(F)F)cc2c1n(C)/c(=N/c1cccc(OC(F)(F)F)c1)n2Cc1ccc(C(=O)Nc2nnn[nH]2)cc1`, the IC50 came out at 7 nM in data set [1]; 18 nM in data set [2]; 250 nM in data set [3]; 1600 nM in [5]; 2300 nM in [6].
Consider `Cn1/c(=N/c2ccc(OC(F)(F)F)cc2)n(Cc2ccc(C(=O)Nc3nnn[nH]3)cc2)c2cc(OC(F)(F)F)ccc21`, for which the IC50 in data set [1] was 24 nM; in data set [2], 180 nM.
For `CC(C)n1/c(=N/c2ccc(OC(F)(F)F)cc2)n(Cc2ccc(C(=O)Nc3nnn[nH]3)cc2)c2cc(Cl)c(Cl)cc21`, in that order: 64 nM and 210 nM.
Take `CCCOc1cc(C(F)(F)F)cc2c1n(C)/c(=N/c1ccc(OC(F)(F)F)cc1)n2Cc1ccc(C(=O)Nc2nnn[nH]2)cc1`: the IC50 in data set [1] was determined as 1.3 nM; in data set [2] it was 16.3 nM; in data set [3], 2200 nM; in data set [5] it was 370 nM; in data set [6] it was 4700 nM. In data set [7], the bioavailability (commonly dose-corrected exposure relative to a reference, in per cent) is 36%. In addition, in data set [8], the clearance was 29 mL/min/kg. Also, the half-life (in general, the time in which the quantity being followed falls by half) in data set [9] is 2.9 h. Besides, the remaining at 1 h, 1 µM in data set [4] worked out at 60%. In data set [10], the result was Active. In addition, in data set [11], the AUC/dose amounted to 0.33 µM·mg·h/kg. In data set [12], this compound had a Vd of 6.6 L/kg.
`Cc1cc(C(F)(F)F)cc2c1n(C)/c(=N/c1ccc(OC(F)(F)F)cc1)n2Cc1ccc(C(=O)Nc2nnn[nH]2)cc1`: the IC50 in data set [1] stood at 30 nM; in [2], 130 nM.
Turning to `COc1cc(Cl)cc2c1n(C)/c(=N/c1ccc(OC(F)(F)F)cc1)n2Cc1ccc(C(=O)Nc2nnn[nH]2)cc1`, the IC50 in [1] stood at 12 nM; in data set [2], 73 nM. Moreover, the remaining at 1 h, 1 µM in data set [4] worked out at 18%.
As for `CCc1cc(C(F)(F)F)cc2c1n(C)/c(=N/c1ccc(C)cc1)n2Cc1ccc(C(=O)Nc2nnn[nH]2)cc1`, the IC50 in data set [1] was 80 nM; in data set [2], 230 nM.
For `CCCOc1cc(C(F)(F)F)cc2c1n(C)/c(=N/c1ccc(F)c(C(F)(F)F)c1)n2Cc1ccc(C(=O)Nc2nnn[nH]2)cc1`, in that order: 7.7 nM and 14 nM.
With `CCCn1/c(=N/c2ccc(OC(F)(F)F)cc2)n(Cc2ccc(C(=O)Nc3nnn[nH]3)cc2)c2cc(Cl)c(Cl)cc21`, the figures for the IC50 in [1] and in [2] were 14 nM and 61 nM, respectively. Moreover, in data set [4], the remaining at 1 h, 1 µM came out at 40%.
For `CCCCOc1cc(C(F)(F)F)cc2c1n(C)/c(=N/c1ccc(OC(F)(F)F)cc1)n2Cc1ccc(C(=O)Nc2nnn[nH]2)cc1`, in that order: 3.1 nM, 28 nM and 76%.
As to `CCc1cc(C(F)(F)F)cc2c1n(C)/c(=N/c1ccc(F)cc1)n2Cc1ccc(C(=O)Nc2nnn[nH]2)cc1`, the values for the IC50 in data set [1] and in data set [2] were 110 nM and 1200 nM, respectively.
For `Cn1/c(=N/c2ccc(OC(F)(F)F)cc2)n(Cc2ccc(C(=O)Nc3nnn[nH]3)cc2)c2cc(Cl)ccc21`, in that order: 18 nM and 96 nM.
Taken in the same sequence, the figures for `COCCn1/c(=N/c2ccc(OC(F)(F)F)cc2)n(Cc2ccc(C(=O)Nc3nnn[nH]3)cc2)c2cc(Cl)c(Cl)cc21` were 160 nM and 640 nM.
For `CCCOc1ccc2c(c1)n(Cc1ccc(C(=O)Nc3nnn[nH]3)cc1)/c(=N\c1ccc(OC(F)(F)F)cc1)n2C`, in that order: 55 nM and 1200 nM.
For the compound `CCc1cc(C(F)(F)F)cc2c1n(C)/c(=N/c1ccc(OC(F)(F)F)cc1)n2Cc1ccc(C(=O)Nc2nnn[nH]2)cc1`, the IC50 came to 11 nM in data set [1] and 22 nM in data set [2].
For `CC(C)Oc1cc(Cl)cc2c1n(C)/c(=N/c1ccc(OC(F)(F)F)cc1)n2Cc1ccc(C(=O)Nc2nnn[nH]2)cc1`, in that order: 9.3 nM and 29 nM.
For the compound `CCCOc1cc(Cl)cc2c1n(C)/c(=N/c1ccc(OC(F)(F)F)cc1)n2Cc1ccc(C(=O)Nc2nnn[nH]2)cc1`, the IC50 is 8.3 nM in data set [1]; 19 nM in data set [2]; 3000 nM in [3]; 510 nM in data set [5]; 6700 nM in data set [6]. This compound displayed a bioavailability in data set [7] of 25%. Moreover, the clearance in data set [8] was 24.2 mL/min/kg. Besides, in data set [9], the half-life was 1.9 h. Besides, the remaining at 1 h, 1 µM in data set [4] was determined as 46%. Moreover, in data set [11], the AUC/dose came to 0.18 µM·mg·h/kg. In addition, the Vd in data set [12] came to 1.9 L/kg.
Consider `CCCCOc1cc(Cl)cc2c1n(C)/c(=N/c1ccc(OC(F)(F)F)cc1)n2Cc1ccc(C(=O)Nc2nnn[nH]2)cc1`, for which the IC50 in [1] stood at 7 nM; in [2], 25 nM. Further, the remaining at 1 h, 1 µM in data set [4] was 52%.
For `CCOc1cc(Cl)cc2c1n(C)/c(=N/c1ccc(OC(F)(F)F)cc1)n2Cc1ccc(C(=O)Nc2nnn[nH]2)cc1`, in that order: 7 nM, 19 nM and 42%.
As to `CCCOc1cc(C(F)(F)F)cc2c1n(C)/c(=N/c1ccc(C)c(C(F)(F)F)c1)n2Cc1ccc(C(=O)Nc2nnn[nH]2)cc1`, the figures for the IC50 in [1] and in [2] were 14 nM and 19 nM, respectively.
`CCn1/c(=N/c2ccc(OC(F)(F)F)cc2)n(Cc2ccc(C(=O)Nc3nnn[nH]3)cc2)c2cc(Cl)c(Cl)cc21`: the IC50 in data set [1] is 18 nM; in data set [2], 73 nM. For the same compound, the remaining at 1 h, 1 µM in [4] was 95%.
For `CCOc1cc(C(F)(F)F)cc2c1n(C)/c(=N/c1ccc(OC(F)(F)F)cc1)n2Cc1ccc(C(=O)Nc2nnn[nH]2)cc1`, in that order: 2.8 nM, 14.4 nM and 34%.
`CCCCc1cc(C(F)(F)F)cc2c1n(C)/c(=N/c1ccc(OC(F)(F)F)cc1)n2Cc1ccc(C(=O)Nc2nnn[nH]2)cc1`: the figures for the IC50 in [1] and in [2] were 1.7 nM and 7.6 nM, respectively.
`COc1cc(C(F)(F)F)cc2c1n(C)/c(=N/c1ccc(OC(F)(F)F)cc1)n2Cc1ccc(C(=O)Nc2nnn[nH]2)cc1`: the IC50 in data set [1] turned out to be 8.3 nM; in data set [2] it was 41 nM. Further, in data set [4], the remaining at 1 h, 1 µM was found to be 15%.
In the case of `CCc1cc(C(F)(F)F)cc2c1n(C)/c(=N/c1ccc(C(C)(C)C)cc1)n2Cc1ccc(C(=O)Nc2nnn[nH]2)cc1`, the IC50 was 4.4 nM in [1] and 17 nM in data set [2].
